Reference: article PMC6448596 (Cell reports, 2019)

What was measured:
HL60 cells = assay: Proliferation assay; format: cell-based; details: Homo sapiens, HL-60, 72 h
Summary of the method: (§1)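 CellTiter-Glo, 5,000 cells/well. Cells received 0.1% DMSO or at least five two-fold dilutions of test compound (top 50 μM, final DMSO 0.1%), in triplicate wells and ≥2 biological replicates, for 72 h at 37°C. Reagent was added after equilibration to RT, with 30 min dark incubation before luminescence. Signals were normalized to DMSO wells and GI50 obtained by curve fitting. Curve error bars are SEM.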

K562 cells = assay: Proliferation assay; format: cell-based; details: Homo sapiens, K562, 72 h
Summary of the method: as §1

THP-1 cells = assay: Proliferation assay; format: cell-based; details: Homo sapiens, THP-1, 72 h
Summary of the method: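 THP-1 cells were grown in RPMI-1640 with 0.05 mM 2-mercaptoethanol and 10% FBS. Cells were plated 5,000/well with ≥5 two-fold dilutions of test compound (top 50 μM, 0.1% DMSO final), in triplicate wells with ≥2 biological replicates.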

HEL cells = assay: Proliferation assay; format: cell-based; details: Homo sapiens, 72 h
Summary of the method: as §1

NOMO-1 cells = assay: Proliferation assay; format: cell-based; details: Homo sapiens, NOMO-1, 72 h
Summary of the method: as §1

SET-2 cells = assay: Proliferation assay; format: cell-based; details: Homo sapiens, SET-2, 72 h
Summary of the method: as §1

MA93 cells = assay: Proliferation assay; format: cell-based; details: Homo sapiens, 72 h
Summary of the method: (§2)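 CellTiter-Glo at 2,000 cells/well. MA93 Ras and MA93 FLT3/ITD were maintained in IMDM/20% FBS. Parental MA93 received IMDM/20% FBS plus 10 ng/mL human SCF, TPO, FLT3L, IL3 and IL6. Dosing used ≥5 two-fold dilutions from 50 μM top, 0.1% DMSO final, in triplicate wells with ≥2 biological replicates. Plates ran 72 h at 37°C, followed by 30 min reagent incubation at RT in the dark. GI50 came from DMSO-normalized luminescence.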

MA93 FLT3-ITD cells = assay: Proliferation assay; format: cell-based; details: Homo sapiens, 72 h
Summary of the method: as §2

MA93 Ras cells = assay: Proliferation assay; format: cell-based; details: Homo sapiens, MA9.3RAS, 72 h
Summary of the method: as §2

RN2 cells = assay: Proliferation assay; format: cell-based, murine; details: Mus musculus, 72 h
Summary of the method: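 Murine RN2 cells were seeded at 2,500/well and exposed to ≥5 two-fold dilutions (top 50 μM, 0.1% DMSO final) in triplicate wells, with ≥2 biological replicates, for 72 h. MTS reagent was added for 1.25 h at 37°C and absorbance read at 490 nm. Values were normalized to DMSO wells and GI50 fitted. Error bars are SEM.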

[1] = test system: gene body transcription in MV4:11 cells; assay: PRO-Seq; format: cell-based, human; details: MV4:11, 36 μM, 15, 30 or 60 min
Summary of the method: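 30 million MV4:11 cells were harvested 15, 30 or 60 min after test compound; 0.1% DMSO for 60 min was the reference. Cells were swollen on ice, lysed with 0.1% Triton/10% glycerol and Dounce-homogenized. Nuclei were stored at −80°C in 40% glycerol freezing buffer (2 × 10^7 nuclei/100 μl) and used for nuclear run-on. Beads were washed in high/medium/low salt; RNA was TRIzol-extracted.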

WDR5 [2] = biological target: T1, WDR5 (Homo sapiens, UniProt P61964); assay: ChIP-PCR of WDR5 binding; format: cell-based; details: MV4:11, 36 μM, 4 h
Summary of the method: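 MV4:11 cells were treated 4 h with 36 μM test compound, its negative control or DMSO. They were cross-linked in 0.75–1% formaldehyde for 10 min at RT and quenched with 125 mM glycine. Cells were lysed in SDS/Triton formaldehyde lysis buffer. Chromatin from 6 million cells was used per IP, with anti-WDR5 (D9E1I) or IgG, followed by low-salt, high-salt, LiCl and TE washes. Signal is % input, biological triplicate, SEM.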

WDR5 [3] = biological target: T1, WDR5; assay: Subcellular fractionation, WDR5 western blot; format: cell-based; details: MV4:11, 36 μM, 4 h
WDR5 [4] = biological target: T1, WDR5; assay: 10-mer-Thr-FAM peptide TR-FRET competition assay; format: binding; details: relative to C3
MV4:11 cells = assay: Proliferation assay; format: cell-based, human; details: Homo sapiens, MV4-11, 72 h, MV4:11, 3 days, mean with SEM
Summary of the method: as §1

Molm13 cells = assay: Proliferation assay; format: cell-based; details: Homo sapiens, MOLM-13, 72 h
Summary of the method: as §1

MONO-Mac-6 cells = assay: Proliferation assay; format: cell-based; details: Homo sapiens, MONO-MAC-6, 72 h
Summary of the method: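 MONO-MAC-6 cells were maintained in RPMI with 10% FBS, non-essential amino acids and OPI supplement. CellTiter-Glo used 5,000 cells/well and ≥5 two-fold dilutions from 50 μM (0.1% DMSO final), in triplicate wells with ≥2 biological replicates, over 72 h at 37°C.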

GDM-1 cells = assay: Proliferation assay; format: cell-based; details: Homo sapiens, GDM-1, 72 h
Summary of the method: as §1

[5] = test system: gene expression in MV4:11 cells; assay: RNA-Seq; format: cell-based, human; details: MV4:11, 2 μM, 3 days
WDR5 [6] = biological target: T1, WDR5; assay: ChIP-Seq of WDR5; format: cell-based; details: MV4:11, 2 μM, 4 h
Summary of the method: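 MV4:11 cells at 10^6/ml were treated 4 h with 2 μM test compound, negative control or 0.1% DMSO. Cells were concentrated to 4 × 10^6/ml in PBS, fixed in 1% formaldehyde for 10 min at RT and quenched with 125 mM glycine. They were lysed in 1% SDS FA buffer. Sheared chromatin was diluted to 0.1% SDS and immunoprecipitated overnight at 4°C with anti-WDR5 (D9E1I or 429A) or IgG on BSA-blocked protein-A agarose. Peaks were compared by normalized average read counts.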

[7] = test system: p53 and p21 protein levels in MV4:11 cells; assay: p53/p21 induction western blot; format: cell-based, human; details: MV4:11, 30 µM OICR-9429
Summary of the method: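 Treatment lasted 24 h with test compound or its negative control, at 2 μM in MV4:11 and 3 μM in Molm13. Comparators were 2 μM Nutlin-3 or 0.1% DMSO. Four million cells were PBS-washed and lysed 10 min on ice in Kischkel buffer. p53 and p21 were detected by western blot, with histone H3 as loading control.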

[8] = test system: ribosome protein gene expression in MV4:11 cells; assay: RT-qPCR quantification of RPG mRNA expression; format: cell-based, human; details: MV4:11, three days, 50 µM OICR-9429 (adjusted to relative GI50)
Summary of the method: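 Cells were lysed in Trizol and total RNA isolated on columns with DNase digestion. 1 μg RNA was reverse transcribed with MuLV reverse transcriptase in 20 μl, then diluted three-fold in nuclease-free water before qPCR.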

[9] = test system: p53 turnover in MV4:11 cells; assay: Cycloheximide; format: cell-based, human; details: MV4:11, 2 μM, 24 h before CHX
Summary of the method: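 Before the cycloheximide chase, MV4:11 cells were pretreated 24 h with 2 μM test compound, 2 μM Nutlin-3 as comparator, or DMSO only. p53 was then followed by immunoblot.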

| Structure (SMILES) | GI50 (HL60 cells) [µM] | GI50 (K562 cells) [µM] | GI50 (THP-1 cells) [µM] | GI50 (MV4:11 cells) [µM] | GI50 (Molm13 cells) [µM] | GI50 (HEL cells) [µM] | GI50 (NOMO-1 cells) [µM] | GI50 (SET-2 cells) [µM] | GI50 (MA93 cells) [µM] | GI50 (MA93 FLT3-ITD cells) [µM] | GI50 (MA93 Ras cells) [µM] | GI50 (RN2 cells) [µM] | also measured |
| --- | --- | --- | --- | --- | --- | --- | --- | --- | --- | --- | --- | --- | --- |
| Cc1nc(F)ccc1-c1cc(C(=O)NCc2ccc(Cl)c(Cl)c2)ccc1Cn1ccn(C)c1=N [Compound C6nc, N-(3,4-dichlorobenzyl)-3-(6-fluoro-2-methylpyridin-3-yl)-4-((2-imino-3-methyl-2,3-dihydro-1H-imidazol-1-yl)methyl)benzamide] | > 50 | 31.7 ± 2.45 | > 50 | 42 ± 9.02 | > 50 | > 50 | > 50 | > 50 | 30.3 ± 5.94 | 26.2 ± 4.75 | > 50 | > 50 | GI50 (MONO-Mac-6 cells): > 50 µM; GI50 (GDM-1 cells): > 50 µM; effect on gene expression levels [5]: no significant effect on gene expression levels; WDR5 binding events on chromatin (WDR5 [6]): little impact on WDR5 binding |
| COc1ccc(C2=N[C@@H](c3ccc(Cl)cc3)[C@@H](c3ccc(Cl)cc3)N2C(=O)N2CCNC(=O)C2)c(OC(C)C)c1 [nutlin-3, reference compound] |  |  |  |  |  |  |  |  |  |  |  |  | p53 turnover in CHX chase [9]: increased the stability of p53 |

More lines, main results first:

| GI50 (HL60 cells) [µM] | GI50 (K562 cells) [µM] | GI50 (THP-1 cells) [µM] | GI50 (MV4:11 cells) [µM] | GI50 (Molm13 cells) [µM] | Structure (SMILES) | GI50 (HEL cells) [µM] | GI50 (NOMO-1 cells) [µM] | GI50 (SET-2 cells) [µM] | GI50 (MA93 cells) [µM] | GI50 (MA93 FLT3-ITD cells) [µM] | GI50 (MA93 Ras cells) [µM] | GI50 (RN2 cells) [µM] | also measured |
| --- | --- | --- | --- | --- | --- | --- | --- | --- | --- | --- | --- | --- | --- |
| > 50 | > 50 | > 50 |  |  | COc1cc(CNC(=O)c2ccc(F)c(CNC3=NCCN3)c2)cc(OC)c1 [Compound C3, 3-(((4,5-dihydro-1H-imidazol-2-yl)amino)methyl)-N-(3,5-dimethoxybenzyl)-4-fluorobenzamide] | > 50 | > 50 | > 50 | 22.1 ± 3.6 | 21.2 ± 2.11 | > 50 | 8.65 ± 0.989 | increase in transcription [1]: no instances in which C3 promoted an increase in transcription; reduction in WDR5 binding at five loci (WDR5 [2]): > 10 fold; chromatin-bound WDR5 (P3 fraction) (WDR5 [3]): reduced the total amount of chromatin-bound WDR5 |
| > 50 | > 50 | > 50 | > 50 | > 50 | COc1cc(CNC(=O)c2cccc(CNC3=NCCN3)c2F)cc(OC)c1 [Compound C3nc, 3-(((4,5-dihydro-1H-imidazol-2-yl)amino)methyl)-N-(3,5-dimethoxybenzyl)-2-fluorobenzamide] | > 50 | > 50 | > 50 | > 50 | > 50 | > 50 | > 50 | binding to WDR5 of negative control (WDR5 [4]): reduced affinity |
|  |  |  | 31 |  | CN1CCN(c2ccc(-c3cccc(CN4CCOCC4)c3)cc2NC(=O)c2c[nH]c(=O)cc2C(F)(F)F)CC1 [OICR-9429, reference compound] |  |  |  |  |  |  |  | p53 and p21 protein induction [7]: induced both p53 and p21; transcription of RPGs [8]: selectively inhibited the transcription of WDR5-bound RPGs |
